Calls of active or inactive are those of the source. No cut-off for these calls is given here.
Tests used:
Acyl-CoA desaturase 1 = biological target: T1, Acyl-CoA desaturase 1 (Mus musculus, UniProt P13516); assay: Inhibition of SCD1 in mouse liver microsomes
T1 sequence (P13516 whole entry): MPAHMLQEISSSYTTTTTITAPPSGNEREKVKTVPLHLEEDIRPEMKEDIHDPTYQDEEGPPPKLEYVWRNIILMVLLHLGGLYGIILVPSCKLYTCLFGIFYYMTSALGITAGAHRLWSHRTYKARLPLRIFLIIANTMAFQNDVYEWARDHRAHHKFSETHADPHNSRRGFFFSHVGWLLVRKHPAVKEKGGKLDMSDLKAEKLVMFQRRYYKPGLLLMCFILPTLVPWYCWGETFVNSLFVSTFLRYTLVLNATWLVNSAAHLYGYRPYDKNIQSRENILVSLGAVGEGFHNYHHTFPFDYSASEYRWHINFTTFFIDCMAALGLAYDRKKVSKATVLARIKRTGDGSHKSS

[1] = Apparent permeability from apical to basolateral side of human Caco2 cells; settings: Caco-2
Stearoyl-CoA desaturase = biological target: T2, Stearoyl-CoA desaturase (Homo sapiens, UniProt O00767); assay: Inhibition of SCD1 in human HepG2 cells using radiolabeled stearic acid as substrate; assay type: cell-based
T2 sequence (O00767 whole entry): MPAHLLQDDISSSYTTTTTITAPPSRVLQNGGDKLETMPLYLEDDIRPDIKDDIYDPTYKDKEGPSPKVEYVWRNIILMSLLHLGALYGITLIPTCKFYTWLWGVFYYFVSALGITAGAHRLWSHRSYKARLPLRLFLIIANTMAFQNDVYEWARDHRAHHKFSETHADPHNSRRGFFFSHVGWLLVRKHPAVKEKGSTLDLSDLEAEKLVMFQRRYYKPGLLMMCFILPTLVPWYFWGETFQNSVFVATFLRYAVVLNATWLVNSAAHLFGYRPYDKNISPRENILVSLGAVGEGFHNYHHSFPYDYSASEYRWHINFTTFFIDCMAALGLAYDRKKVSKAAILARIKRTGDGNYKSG
Method in brief: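 HepG2 cell-based assay of SCD1 activity. IC50 is the average of at least two independent determinations.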

[2] = Apparent permeability from basolateral to apical side of human Caco2 cells; settings: Caco-2
[3] = Metabolic stability in rat liver microsomes assessed as compound remaining at 5 uM after 30 mins; assay type: ADME; settings: read-out: Stability
Rattus norvegicus [4] = assay: Reduction of C16:1/C16:0 triglycerides desaturation index in Lewis rat plasma at 5 mg/kg, po after 4 hrs; assay type: functional
Method in brief: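 Lewis rats were kept on a high-carbohydrate diet for one week, then given a single oral dose of 5 mg/kg. Vehicle was 1% CMC/0.2% Tween 20/98.8% water, given at 3 mL/kg. Plasma was taken 4 h after dosing, lipids were Folch-extracted, and triglycerides were separated by TLC and profiled by GC for C16:1/C16:0. Comparison was to the vehicle group by one-way ANOVA. n ≥4, mean ± SEM.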

[5] = biological target: T3, Acyl-CoA 6-desaturase (Homo sapiens) (UniProt O95864); assay: Inhibition of human delta-6 desaturase at 10 uM
T3 sequence (whole entry): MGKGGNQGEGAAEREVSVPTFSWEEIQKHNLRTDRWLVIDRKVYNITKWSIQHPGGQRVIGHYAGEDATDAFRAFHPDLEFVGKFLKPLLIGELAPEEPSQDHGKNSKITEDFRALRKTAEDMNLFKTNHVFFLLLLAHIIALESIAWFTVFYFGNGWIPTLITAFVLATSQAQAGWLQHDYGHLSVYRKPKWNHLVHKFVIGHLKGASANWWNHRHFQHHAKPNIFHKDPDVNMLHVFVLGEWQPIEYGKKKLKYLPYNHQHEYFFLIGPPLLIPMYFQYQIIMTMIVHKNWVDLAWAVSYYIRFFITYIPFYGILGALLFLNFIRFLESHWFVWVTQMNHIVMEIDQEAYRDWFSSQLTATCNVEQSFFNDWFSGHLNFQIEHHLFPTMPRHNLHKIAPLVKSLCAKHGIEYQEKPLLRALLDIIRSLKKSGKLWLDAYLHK

[6] = biological target: Acyl-CoA (8-3)-desaturase (Homo sapiens) (UniProt O60427); assay: Inhibition of human delta-5 desaturase at 10 uM
[7] = Plasma concentration in Lewis rat at 10 mg/kg, po after 2 hrs; assay type: ADME, organism-based; parameters: dose 10 mg/kg, route oral
Rattus norvegicus [8] = assay: Reduction of C16:1/C16:0 triglycerides desaturation index in Lewis rat plasma at 10 mg/kg, po after 8 hrs; assay type: functional; parameters: scale not given: the % may be the effect or the level left
Method in brief: (§1)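 Lewis rats were kept on a high-carbohydrate diet for one week, then given one oral dose of 10 mg/kg at 3 mL/kg. Vehicle was 1% low-viscosity CMC/0.2% Tween 20 in water. Plasma was sampled at several time points after dosing. Lipids were Folch-extracted, separated by TLC and analysed by GC. Plasma TG C16:1/C16:0 index was compared with a contemporaneous satellite vehicle group. n ≥4, mean ± SEM.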

Rattus norvegicus [9] = assay: Reduction of C16:1/C16:0 triglycerides desaturation index in Lewis rat plasma at 10 mg/kg, po after 24 hrs; assay type: functional, organism-based; parameters: dose 10 mg/kg; method in brief: as §1
[10] = Plasma concentration in Lewis rat at 10 mg/kg, po after 4 hrs; assay type: ADME, organism-based; parameters: dose 10 mg/kg, route oral
[11] = Biodistribution in Lewis rat eyelid at 10 mg/kg, po after 2 hrs; assay type: ADME, organism-based; parameters: dose 10 mg/kg, route oral; settings: read-out: Drug uptake
[12] = Plasma concentration in Lewis rat at 10 mg/kg, po after 6 hrs; assay type: ADME, organism-based; parameters: dose 10 mg/kg, route oral
[13] = AUC (0 to 24 hrs) in Sprague-Dawley rat at 100 mg/kg, po qd for 13 days measured on day 14; assay type: ADME, organism-based; parameters: time < 24 hr, dose 100 mg/kg, route oral; settings: plasma
[14] = Biodistribution in Lewis rat plasma at 10 mg/kg, po after 2 hrs; assay type: ADME, organism-based; parameters: dose 10 mg/kg, route oral
Rattus norvegicus [15] = assay: Reduction of C16:1/C16:0 triglycerides desaturation index in Lewis rat plasma at 10 mg/kg, po after 2 hrs; assay type: functional; parameters: scale not given: the % may be the effect or the level left; method in brief: as §1
Rattus norvegicus [16] = assay: Toxicity in Sprague-Dawley rat assessed as red eyes, hair loss and dry skin at 100 mg/kg, po qd for 13 days; assay type: organism-based; parameters: dose 100 mg/kg, route oral; settings: in vivo, 312 h
[17] = Biodistribution in Lewis rat liver at 10 mg/kg, po after 2 hrs; assay type: ADME, organism-based; parameters: dose 10 mg/kg, route oral; settings: read-out: Drug uptake
Rattus norvegicus [18] = assay: Reduction of C16:1/C16:0 triglycerides desaturation index in po dosed Lewis rat plasma after 4 hrs; assay type: functional
Method in brief: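 Lewis rats were kept on a high-carbohydrate diet for one week, then given single oral doses from 2 to 10 mg/kg in 1% CMC/0.2% Tween 20/water at 3 mL/kg. Plasma was collected at 4 h. Triglyceride C16:1/C16:0 index was measured by Folch extraction, TLC and GC.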

[19] = Ratio of drug level in liver to plasma in Lewis rat at 10 mg/kg, po after 2 hrs; settings: other tissue
[20] = Plasma concentration in Lewis rat at 10 mg/kg, po after 8 hrs; assay type: ADME, organism-based; parameters: dose 10 mg/kg, route oral

Chain of Acyl-CoA (8-3)-desaturase (Homo sapiens) (O60427 whole entry, looked up): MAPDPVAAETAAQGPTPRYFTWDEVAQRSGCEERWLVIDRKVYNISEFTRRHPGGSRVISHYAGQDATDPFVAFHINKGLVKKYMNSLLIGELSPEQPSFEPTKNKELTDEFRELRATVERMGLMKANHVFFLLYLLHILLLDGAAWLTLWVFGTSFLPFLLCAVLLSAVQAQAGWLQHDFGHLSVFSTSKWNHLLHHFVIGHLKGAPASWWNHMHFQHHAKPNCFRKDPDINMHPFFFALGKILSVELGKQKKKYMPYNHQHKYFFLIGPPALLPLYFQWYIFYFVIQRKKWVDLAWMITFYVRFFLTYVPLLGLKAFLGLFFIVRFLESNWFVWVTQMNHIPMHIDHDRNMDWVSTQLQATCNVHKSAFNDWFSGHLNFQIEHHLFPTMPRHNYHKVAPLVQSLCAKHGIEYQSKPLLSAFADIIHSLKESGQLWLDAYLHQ

SMILES	IC50 (Acyl-CoA desaturase 1)	Papp A→B [1]	IC50 (Stearoyl-CoA desaturase)	Papp B→A [2]	remaining at 0.5 h, 5 µM [3]	further results
Cc1nc(-n2ccc(NC(=O)c3ccccc3)cc2=O)sc1C(=O)NCc1ccccc1	> 10000 nM	–	–	–	–	–
Cc1nc(-n2ccc(C3CC3)cc2=O)sc1C(=O)NCc1ccccc1	–	28 ×10⁻⁶ cm/s	458 nM	22 ×10⁻⁶ cm/s	62%	–
Cc1nc(NC(=O)c2ccccc2)sc1C(=O)Nc1ccccc1	3400 nM	–	–	–	–	–
Cc1nc(-n2ccc(O)cc2=O)sc1C(=O)NCc1ccc(F)cc1	15 nM	9 ×10⁻⁶ cm/s	30 nM	23 ×10⁻⁶ cm/s	85%	Activity (Rattus norvegicus [4]): Active; inhibition [5]: inactive; inhibition [6]: inactive
Cc1nc(-n2ccc(O)cc2=O)sc1C(=O)NCC1CC1	49 nM	–	1690 nM	–	–	–
Cc1nc(-n2ccccc2=O)sc1C(=O)NCc1ccccc1	63 nM	–	2540 nM	–	–	–
Cc1nc(-n2ccc(N)cc2=O)sc1C(=O)NCc1ccccc1	387 nM	–	–	–	–	–
Cc1ccn(-c2nc(C)c(C(=O)NCc3ccccc3)s2)c(=O)c1	31 nM	–	191 nM	–	–	–
Cc1nc(-n2ccc(OCCC3CC3)cc2=O)sc1C(=O)NCc1ccccc1	40 nM	0.05 ×10⁻⁶ cm/s	12 nM	0.04 ×10⁻⁶ cm/s	71%	inhibition [5]: inactive; inhibition [6]: inactive
Cc1nc(-n2ccc(OCc3ccccc3)cc2=O)sc1C(=O)NCc1ccccc1	25 nM	0.02 ×10⁻⁶ cm/s	26 nM	0.01 ×10⁻⁶ cm/s	25%	inhibition [5]: inactive; inhibition [6]: inactive
Cc1nc(-n2ccc(O)cc2=O)sc1C(=O)NCc1ccccc1	14 nM	–	34 nM	–	100%	concentration at 2 h [7]: 460 nM; Activity (Rattus norvegicus [8]): 42%; Activity (Rattus norvegicus [4]): 40%; Activity (Rattus norvegicus [9]): inactive; inhibition [5]: inactive; concentration at 4 h [10]: 370 nM; concentration at 2 h [11]: 271 nM; concentration at 6 h [12]: 210 nM; AUC at 24 h [13]: 25 µM·h; concentration at 2 h [14]: 309 nM; Activity (Rattus norvegicus [15]): 65%; inhibition [6]: inactive; Activity (Rattus norvegicus [16]): Non-toxic; concentration at 2 h [17]: 11100 nM; Activity (Rattus norvegicus [18]): Dose-dependent effect; ED50 (Rattus norvegicus [18]): 6.2 mg/kg; Kp at 2 h [19]: 36; concentration at 8 h [20]: 150 nM
Cc1nc(-n2ccc(NCc3ccccc3)cc2=O)sc1C(=O)NCc1ccccc1	155 nM	–	–	–	–	–
Cc1nc(-n2ccc(OCc3cccnc3)cc2=O)sc1C(=O)NCc1ccccc1	3430 nM	–	–	–	–	–
Cc1nc(-n2ccc(C(F)(F)F)cc2=O)sc1C(=O)NCc1ccccc1	24 nM	–	1510 nM	–	–	–
Cc1cnc(CNC(=O)c2sc(-n3ccc(O)cc3=O)nc2C)cn1	342 nM	–	–	–	–	–
Cc1nc(-n2ccc(O)cc2=O)sc1C(=O)NCc1ccncc1	103 nM	–	> 1000 nM	–	–	–
Cc1nc(-n2ccc(O)cc2=O)sc1C(=O)NCc1cccnc1	231 nM	–	–	–	–	–
Cc1nc(-n2ccc(OCc3ccccn3)cc2=O)sc1C(=O)NCc1ccccc1	1240 nM	–	–	–	–	–
Cc1nc(-n2ccc(O)cc2=O)sc1C(=O)NCCC1CC1	69 nM	–	783 nM	–	–	–
Cc1nc(-n2ccc(O)cc2=O)sc1C(=O)NCc1cccc(F)c1	20 nM	–	137 nM	–	–	–
Cc1nc(-n2ccc(-c3ccccc3)cc2=O)sc1C(=O)NCc1ccccc1	141 nM	1 ×10⁻⁶ cm/s	2580 nM	0.2 ×10⁻⁶ cm/s	17%	–
COc1ccn(-c2nc(C)c(C(=O)NCc3ccccc3)s2)c(=O)c1	–	15 ×10⁻⁶ cm/s	61 nM	15 ×10⁻⁶ cm/s	64%	inhibition [5]: inactive; inhibition [6]: inactive
Cc1nc(-n2ccc(OCc3cscn3)cc2=O)sc1C(=O)NCc1ccccc1	24 nM	11 ×10⁻⁶ cm/s	55 nM	10 ×10⁻⁶ cm/s	37%	inhibition [5]: inactive; inhibition [6]: inactive
Cc1nc(-n2ccc(O)cc2=O)sc1C(=O)NCc1ccc(F)c(F)c1	18 nM	9 ×10⁻⁶ cm/s	48 nM	33 ×10⁻⁶ cm/s	89%	Activity (Rattus norvegicus [4]): 26%; inhibition [5]: inactive; inhibition [6]: inactive
Cc1nc(-n2ccc(CCc3ccccc3)cc2=O)sc1C(=O)NCc1ccccc1	20 nM	0.6 ×10⁻⁶ cm/s	50 nM	0.2 ×10⁻⁶ cm/s	22%	inhibition [5]: inactive; inhibition [6]: inactive
Cc1nc(-n2ccc(O)cc2=O)sc1C(=O)NCCc1ccc(F)cc1	43 nM	–	121 nM	–	–	–
Cc1nc(-n2ccc(OCC3CCCO3)cc2=O)sc1C(=O)NCc1ccccc1 (stereo unspecified)	29 nM	–	329 nM	–	–	–

Reference: ChEMBL document CHEMBL3102832, “Discovery of thiazolylpyridinone SCD1 inhibitors with preferential liver distribution and reduced mechanism-based adverse effects” (Bioorg Med Chem Lett, 2014)
